Results published in ChEMBL document CHEMBL3526063, “Metabolism and pharmacokinetics of JM6 in mice: JM6 is not a prodrug for Ro-61-8048” (Drug Metab Dispos, 2012).
One block for each molecule: values may come before it.

Columns and labels:
[1] = system: Mus musculus; assay: Dose normalised AUC in C57BL/6N mouse at 10 mg/kg, po administered via gavage containing <0.4% Ro-61-8048 by LC-MS/MS analysis; format: ADME, organism-based; set-up: dose 10 mg/kg, route oral; settings: in vivo
Procedure, shortened: (§1)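 Male C57BL/6N mice were dosed by oral gavage at 10 mL/kg with a fine suspension in 10% hydroxypropyl-β-cyclodextrin in 50 mM phosphate buffer, pH 7. Plasma was taken at non-serial time points (n=3 per time point), extracted with 0.1% formic acid in acetonitrile containing diclofenac as internal standard, and quantified by UPLC-MS/MS. Composite non-compartmental parameters came from mean concentrations; AUClast by linear trapezoid, kel from at least three terminal points.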

[2] = AUC(infinity) in C57BL/6N mouse at 5 mg/kg, iv administered as single dose containing <0.4% Ro-61-8048 by LC-MS/MS analysis; format: ADME, organism-based; set-up: time infinity, dose 5 mg/kg, route intravenous; settings: plasma
Procedure, shortened: (§2)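 Single intravenous bolus of 5 mg/kg to male C57BL/6N mice, given as a filtered 1 mg/mL solution in DMSO:PEG400:water 10:50:40 (v/v). Plasma was extracted in acidified acetonitrile with diclofenac as internal standard and analysed by UPLC-MS/MS. Non-compartmental analysis used mean concentrations (n=3 per time point), with C0 back-extrapolated from the first two samples. AUCinf = AUClast + Ct/kel.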

[3] = molecular target: Kynurenine 3-monooxygenase (Homo sapiens, UniProt O15229); assay: Inhibition of KMO (unknown origin)
Chain of Kynurenine 3-monooxygenase (Homo sapiens, UniProt O15229) (O15229 whole entry): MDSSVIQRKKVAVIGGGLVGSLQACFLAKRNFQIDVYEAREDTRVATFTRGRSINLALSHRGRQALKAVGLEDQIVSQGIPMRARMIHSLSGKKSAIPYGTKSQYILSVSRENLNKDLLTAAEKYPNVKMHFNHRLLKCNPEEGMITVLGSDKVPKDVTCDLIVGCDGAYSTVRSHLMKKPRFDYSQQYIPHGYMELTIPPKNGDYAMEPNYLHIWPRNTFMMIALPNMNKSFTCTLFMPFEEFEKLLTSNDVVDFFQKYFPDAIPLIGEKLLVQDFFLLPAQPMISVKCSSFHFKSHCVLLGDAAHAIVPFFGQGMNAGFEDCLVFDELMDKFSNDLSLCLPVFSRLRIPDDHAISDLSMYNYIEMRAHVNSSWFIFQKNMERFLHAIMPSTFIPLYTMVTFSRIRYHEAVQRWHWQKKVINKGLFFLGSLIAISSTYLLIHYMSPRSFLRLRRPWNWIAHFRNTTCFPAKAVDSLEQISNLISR

[4] = system: Mus musculus; assay: Dose normalised AUC in C57BL/6N mouse at 5 mg/kg, iv administered as single dose containing <0.4% Ro-61-8048 by LC-MS/MS analysis; format: ADME, organism-based; set-up: dose 5 mg/kg, route intravenous; settings: in vivo; procedure, shortened: as §2
[5] = Half life in simulated gastric fluid of pH 1.2 at 10 uM after 2 and 4 hrs by LC-UV analysis; format: ADME
Procedure, shortened: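 Compound at 10 µM was shaken at about 25 °C in simulated gastric fluid (2 g/L NaCl, 3.2 g/L pepsin, 0.7% HCl, pH 1.2) and in pepsin-free gastric buffer. Aliquots were taken at 0, 2 and 4 h, diluted into DMSO, and analysed immediately by LC-UV at 254 nm.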

[6] = system: Mus musculus; assay: Dose normalised Cmax in C57BL/6N mouse at 10 mg/kg, po administered via gavage containing <0.4% Ro-61-8048 by LC-MS/MS analysis; format: ADME, organism-based; set-up: dose 10 mg/kg, route oral; settings: in vivo; procedure, shortened: as §1
[7] = system: Mus musculus; assay: Cmax in C57BL/6N mouse at 10 mg/kg, po administered via gavage containing <0.4% Ro-61-8048 by LC-MS/MS analysis; format: ADME, organism-based; set-up: dose 10 mg/kg, route oral; settings: in vivo; procedure, shortened: as §1
[8] = AUClast in C57BL/6N mouse at 5 mg/kg, iv administered as single dose containing <0.4% Ro-61-8048 by LC-MS/MS analysis; format: ADME, organism-based; set-up: time 0 - last, dose 5 mg/kg, route intravenous; settings: plasma; procedure, shortened: as §2
[9] = Volume of distribution at steady state in C57BL/6N mouse at 5 mg/kg, iv administered as single dose containing <0.4% Ro-61-8048 by LC-MS/MS analysis; format: ADME, organism-based; set-up: dose 5 mg/kg, route intravenous; settings: in vivo, read-out: Vdss
Procedure, shortened: (§3)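 Male C57BL/6N mice given 5 mg/kg iv bolus (1 mg/mL, DMSO:PEG400:water 10:50:40, filtered); dosed material carried Ro-61-8048 as impurity, which was also quantified in plasma. LC-MS/MS after acetonitrile/formic acid extraction; composite non-compartmental analysis of mean concentrations (n=3 per time point), C0 back-extrapolated, kel from ≥3 terminal points.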

[10] = Half life in C57BL/6N mouse at 5 mg/kg, iv administered as single dose containing <0.4% Ro-61-8048 by LC-MS/MS analysis; format: ADME, organism-based; set-up: dose 5 mg/kg, route intravenous; settings: in vivo; procedure, shortened: as §2
[11] = Plasma clearance in C57BL/6N mouse at 5 mg/kg, iv administered as single dose containing <0.4% Ro-61-8048 by LC-MS/MS analysis; format: ADME, organism-based; set-up: dose 5 mg/kg, route intravenous; procedure, shortened: as §3
[12] = Cmax in R6/2 mouse at 7.5 mg/kg/day, po; format: ADME, organism-based; set-up: dose 7.5 mg/kg/day, route oral; settings: in vivo
[13] = Plasma protein binding in human at 10 uM for 6 hrs by LC-MS/MS analysis; format: ADME, cell-free; settings: read-out: PPB
Procedure, shortened: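 Equilibrium dialysis: plasma fortified in triplicate (5 and 20 µM rat and mouse; 10 µM human) on donor side, PBS on receiver side; 37°C, 200 rpm, 6 h; both sides by LC-MS/MS.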

[14] = Oral bioavailability in C57BL/6N mouse at 0.05 mg/kg administered via gavage by LC-MS/MS analysis; format: ADME, organism-based; settings: in vivo
Procedure, shortened: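 Male C57BL/6N mice dosed by oral gavage (10 mL/kg) as fine suspensions in 10% hydroxypropyl-β-cyclodextrin in 50 mM phosphate buffer pH 7; dose formulations verified by LC-MS/MS. Plasma analysed by LC-MS/MS; composite non-compartmental parameters from mean concentrations (n=3 per time point), C0 set to zero. %F = dose-normalised po AUCinf over dose-normalised iv AUCinf, only within linear range.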

[15] = AUC(infinity) in C57BL/6N mouse at 5 mg/kg, iv administered as single dose by LC-MS/MS analysis; format: ADME, organism-based; set-up: time infinity, dose 5 mg/kg, route intravenous; settings: plasma; procedure, shortened: as §2
[16] = Cmax in C57BL/6N mouse at 0.05 mg/kg, po administered via gavage by LC-MS/MS analysis; format: ADME, organism-based; set-up: dose 0.05 mg/kg, route oral; settings: in vivo; procedure, shortened: as §1
[17] = system: Mus musculus; assay: Dose normalised Cmax in C57BL/6N mouse at 0.05 mg/kg, po administered via gavage by LC-MS/MS analysis; format: ADME, organism-based; set-up: dose 0.05 mg/kg, route oral; settings: in vivo; procedure, shortened: as §1
[18] = system: Mus musculus; assay: Dose normalised AUC in C57BL/6N mouse at 0.05 mg/kg, po administered via gavage by LC-MS/MS analysis; format: ADME, organism-based; set-up: dose 0.05 mg/kg, route oral; settings: in vivo; procedure, shortened: as §1
[19] = molecular target: Kynurenine 3-monooxygenase (Rattus norvegicus, UniProt O88867); assay: Inhibition of Wistar rat KMO assessed as 3-hydroxykynurenine formation preincubated for 5 mins using 100 uM kynurenine as substrate by LC-MS/MS analysis in presence of 3 mg/ml plasma protein
Chain of Kynurenine 3-monooxygenase (Rattus norvegicus, UniProt O88867) (O88867 whole entry): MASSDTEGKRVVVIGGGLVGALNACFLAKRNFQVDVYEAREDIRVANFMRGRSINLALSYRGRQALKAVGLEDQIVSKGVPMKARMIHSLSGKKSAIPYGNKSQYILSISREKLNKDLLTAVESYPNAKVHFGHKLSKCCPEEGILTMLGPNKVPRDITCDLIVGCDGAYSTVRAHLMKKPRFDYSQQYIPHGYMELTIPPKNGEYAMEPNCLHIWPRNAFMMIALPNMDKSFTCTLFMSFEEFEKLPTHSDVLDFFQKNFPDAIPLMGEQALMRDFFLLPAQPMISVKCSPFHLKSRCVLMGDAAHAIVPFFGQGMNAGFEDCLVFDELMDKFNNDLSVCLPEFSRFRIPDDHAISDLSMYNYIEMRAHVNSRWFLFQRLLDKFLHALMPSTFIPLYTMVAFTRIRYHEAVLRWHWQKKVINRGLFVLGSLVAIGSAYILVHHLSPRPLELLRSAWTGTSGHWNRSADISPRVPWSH
Procedure, shortened: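 KMO from Wistar rat liver (0.3 mg protein/ml) preincubated 5 min at 25°C with compound plus 3 mg/mL plasma protein in 100 mM potassium phosphate pH 7.4, 200 µM NADPH, G6PDH regenerating system. Started with 100 µM kynurenine, 40 min, stopped with TCA; 3-hydroxykynurenine by LC-MS/MS. 8-point 3-fold dilutions; triplicates, ≥2 runs.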

[20] = AUClast in C57BL/6N mouse at 5 mg/kg, iv administered as single dose by LC-MS/MS analysis; format: ADME, organism-based; set-up: time 0 - last, dose 5 mg/kg, route intravenous; settings: plasma; procedure, shortened: as §2
[21] = Volume of distribution at steady state in C57BL/6N mouse at 5 mg/kg, iv administered as single dose by LC-MS/MS analysis; format: ADME, organism-based; set-up: dose 5 mg/kg, route intravenous; settings: in vivo, read-out: Vdss
Procedure, shortened: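 Male C57BL/6N mice given 5 mg/kg iv bolus as 1 mg/mL filtered solution in DMSO:PEG400:water 10:50:40. Plasma extracted with acidified acetonitrile (diclofenac IS), analysed by LC-MS/MS. Composite non-compartmental parameters from mean concentrations (n=3 per time point); C0 back-extrapolated from first two points; kel from at least last three concentrations.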

AUC/dose [1]: 110 nM·kg·h/mg | AUC(0-inf) [2]: 5.2 µM·h | IC50 [3]: 4 µM | AUC/dose [4]: 1000 nM·kg·h/mg | half-life at 10 µM [5]: > 1080 min | Cmax/dose [6]: 0.11 µM | Cmax [7]: 0.1 µM | AUC(0-t) [8]: 5.2 µM·h | Vd [9]: 0.37 L/kg | half-life [10]: 43.2 min | clearance [11]: 1.9 L/h/kg
SMILES: COc1ccc(S(=O)(=O)Nc2nc(-c3cccc([N+](=O)[O-])c3)c(CN3CCCCC3)s2)cc1OC

Cmax [12]: 0.28 µM | fraction unbound at 6 h, 10 µM [13]: < 0.01 | bioavailability [14]: 70% | AUC(0-inf) [15]: 550 µM·h | Cmax [16]: 0.55 µM | Cmax/dose [17]: 11 µM | AUC/dose [18]: 90000 nM·kg·h/mg | IC50 [19]: 8 µM | AUC(0-t) [20]: 510 µM·h | Vd [21]: 0.15 L/kg
SMILES: COc1ccc(S(=O)(=O)Nc2nc(-c3cccc([N+](=O)[O-])c3)cs2)cc1OC
